From ChEMBL document CHEMBL3792306, “Antichagasic and trichomonacidal activity of 1-substituted 2-benzyl-5-nitroindazolin-3-ones and 3-alkoxy-2-benzyl-5-nitro-2H-indazoles” (Eur J Med Chem, 2016) come the findings set out here.

The nature of data set [1]: Cytotoxicity against mouse L929 cells after 48 hrs by resazurin assay. In kind it is cell-based. As to conditions: read-out: LC50. In a few lines:
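L929 fibroblasts, 15×10^3 cells/well in MEM, attached 3 h. Exposed to compounds for 48 h at 37 °C, 5% CO2. Resazurin (2 mM solution in PBS) added for 3 h; fluorescence read at 535/590 nm to give % cytotoxicity. Triplicate wells, three independent runs. LC50 taken from concentration vs %C curves, mean ± SD.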
Background: Alamar Blue is a resazurin reagent that responds to reducing activity.

Data set [2] deals with Trypanosoma cruzi. The data set is described as follows: Antichagasic activity against Trypanosoma cruzi CL-B5 intracellular amastigotes in mouse L929 cells assessed as growth inhibition after 7 days by beta galactosidase reporter gene assay. The data set is classed as functional, organism-based. As to conditions: CL-B5, L929, 168 h. In a few lines: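 L929 fibroblasts (10,000/well, MEM) infected overnight at 33 °C, 5% CO₂ with CL-B5 lacZ tissue-culture trypomastigotes (1:6 cell:parasite). Washed, then 7 days with compound in fresh MEM. CPRG (400 µM final, pH 7.4) in 3% Triton X-100 for 3 h at 37 °C, A595. Triplicates; IC50 from %amastigote growth inhibition curves, mean ± SD.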
On the technique in general: Reporter assays use an easily measured gene product as a stand-in for the process of interest.

A short description of data set [3]: Selectivity index, ratio of LC50 for mouse L929 cells to IC50 for Trypanosoma cruzi CL-B5 lacZ amastigotes in mouse L929 cells. The data set is classed as toxicity, cell-based. The conditions noted are these: read-out: Ratio LC50/IC50. The method, boiled down: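 SI = LC50 (L929, 48 h resazurin) / amastigote IC50. Amastigotes: L929 cells (10,000/well, MEM) infected overnight at 33 °C with CL-B5 lacZ tissue-culture trypomastigotes (1:6 cell:parasite), washed, then exposed to compounds for 7 days. CPRG (400 µM final, 3% Triton X-100, pH 7.4) added for 3 h at 37 °C, A595 read. Triplicates; IC50 from %AGI curves. Assayed only when epimastigote SI warranted.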

In data set [4] the test system is Trypanosoma cruzi. As to the kind of experiment: Antichagasic activity against Trypanosoma cruzi CL-B5 epimastigotes […] assessed as growth inhibition after 72 hrs by beta galactosidase reporter gene assay. The data set is classed as functional, organism-based. In a few lines: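 Then CPRG (200 µM final, pH 7.4) in Triton X-100 added for 3 h at 37 °C, A595 read. Triplicates, three independent runs; IC50 from dose–response of %growth inhibition, mean ± SD.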

A short description of data set [5]: Selectivity index, ratio of CC50 for african green monkey Vero cells to IC50 for metronidazole-sensitive Trichomonas vaginalis JH31A#4 trophozoites. In kind it is functional. In a few lines: (§1)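 Selectivity index = Vero CC50 (24 h resazurin, probit) divided by trophozoite IC50 (24 h resazurin, probit) for the named T. vaginalis isolate.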
In data set [6] the test system is Trichomonas vaginalis. The data set is described as follows: Trichomonacidal activity against metronidazole-sensitive Trichomonas vaginalis JH31A#4 trophozoites after 24 hrs by resazurin dye based fluorescence assay. In kind it is functional, organism-based. The conditions noted are these: JH31A#4, 24 h. The method, boiled down:
(§2)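 Trophozoites in TYM with 10% FBS, 37 °C, 5% CO₂, seeded at 10⁵/mL in glass tubes. After 5 h, compounds added at 9.37–300 µM final (DMSO <0.2%). Viability read by resazurin fluorimetry after 24 h at 37 °C. Metronidazole 25 µM as reference. At least two runs in triplicate; IC50 with 95% limits by probit.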

Data set [7] can be described thus: Cytotoxicity against african green monkey Vero cells assessed as inhibition of cell growth at 300 uM after 24 hrs by resazurin dye based fluorescence assay. As to conditions: chlorocebus sabaeus, read-out: Activity.
Data set [8] is described as follows: Cytotoxicity against african green monkey Vero cells assessed as inhibition of cell growth after 24 hrs by resazurin dye based fluorescence assay. The conditions noted are these: chlorocebus sabaeus. The method, boiled down:
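Vero CCL-81 cells (50,000/well, RPMI with 10% FBS) attached 6 h at 37 °C, then 24 h with compound. Resazurin added for 3 h, fluorescence at ex 535/em 590 nm. Triplicates in two independent assays; CC50 and 95% confidence limits by probit analysis.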

The nature of data set [9]: Selectivity index, ratio of LC50 for mouse L929 cells to IC50 for Trypanosoma cruzi CL-B5 lacZ epimastigotes […]. In kind it is toxicity, cell-based. As to conditions: read-out: Ratio LC50/IC50. In a few lines:
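SI = LC50 (L929, 48 h resazurin) / epimastigote IC50. […] CPRG (200 µM final, 0.9% Triton X-100, pH 7.4) added for 3 h at 37 °C, A595 read. Triplicates, n = 3; IC50 from %EGI curves.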

The nature of data set [10]: Selectivity index, ratio of CC50 for african green monkey Vero cells to IC50 for metronidazole-resistant Trichomonas vaginalis IR78 trophozoites. The data set is classed as functional. The method, boiled down: as §1
Data set [11] has as its system Trichomonas vaginalis. As to the kind of experiment: Trichomonacidal activity against metronidazole-resistant Trichomonas vaginalis IR78 trophozoites after 24 hrs by resazurin dye based fluorescence assay. In kind it is functional, organism-based. As to conditions: IR78, 24 h. In a few lines: as §2

The structures appear in SMILES notation. Bounds are passed on as bounds.

As a reminder, the IC50 is the concentration that gives 50% inhibition.

Turning to `CN(C)C(=O)CCCn1c2ccc([N+](=O)[O-])cc2c(=O)n1Cc1ccccc1`, the CC50 at 48 h in data set [1] is over 256 µM. Besides, the IC50 in data set [2] stood at 0.54 µM; in data set [4], 3.86 µM; in [6], 48.9 µM. Further, the figures for the selectivity ratio in data set [3] and in data set [9] were over 474 and over 66.3, respectively. Besides, the “Ratio CC50/IC50” value in [5] is on record as over 6.1. Further, the inhibition at 24 h, 300 µM in [7] is under 20%. For the same molecule, the CC50 at 24 h in data set [8] was over 300 µM.
Regarding `O=[N+]([O-])c1ccc2nn(Cc3ccccc3)c(OCCO)c2c1`, the “Ratio CC50/IC50” value in data set [10] was over 6; in data set [5] it was over 30.5. Also, the IC50 in [11] was 49.8 µM; in [4], over 256 µM; in [6] it was 9.82 µM. In addition, the CC50 at 48 h in [1] is over 256 µM. In addition, in data set [7], the inhibition at 24 h, 300 µM was determined as 14.7%. Besides, the CC50 at 24 h in [8] was over 300 µM.
Consider `C#CCn1c2ccc([N+](=O)[O-])cc2c(=O)n1Cc1ccccc1`, for which the CC50 at 48 h in data set [1] came out at 195 µM. Moreover, the IC50 in data set [2] amounted to 3.02 µM; in data set [4], 10.8 µM; in data set [6] it was 261 µM. The selectivity ratio in data set [3] was 64.7; in data set [9], 18.1.
Consider `CNC(=O)CCCn1c2ccc([N+](=O)[O-])cc2c(=O)n1Cc1ccccc1`, for which the CC50 at 48 h in [1] is over 256 µM. The IC50 in [2] amounted to 1.5 µM; in data set [4] it was 13.3 µM; in data set [6] it was 182 µM. For the same molecule, the selectivity ratio in data set [3] is over 171; in data set [9], over 19.3.
For the molecule `CCOCCCn1c2ccc([N+](=O)[O-])cc2c(=O)n1Cc1ccccc1`, the CC50 at 48 h in [1] was 170 µM. Moreover, the results for the IC50 in data set [2], in data set [4] and in data set [6] were 3.31 µM, 6.57 µM and 362 µM, respectively. For the same molecule, the selectivity ratio was 51.5 in data set [3] and 25.9 in data set [9].
For the molecule `COC(=O)CCn1c2ccc([N+](=O)[O-])cc2c(=O)n1Cc1ccccc1`, the CC50 at 48 h in data set [1] was over 256 µM. Also, the figures for the concentration for half-maximal inhibition (IC50) in data set [2], in [4] and in data set [6] were 2.93 µM, 9.19 µM and 376 µM, respectively. Also, the results for the selectivity ratio in data set [3] and in data set [9] were over 87.4 and over 27.9, respectively.
Consider `COC(=O)CN1c2ccc([N+](=O)[O-])cc2C(=O)N(Cc2ccccc2)C1C(=O)OC` (stereo unspecified), for which, in [1], the CC50 at 48 h was determined as 205 µM. Besides, the figures for the IC50 in data set [4] and in data set [6] were over 256 µM and 58.2 µM, respectively. For the same molecule, in data set [9], the selectivity ratio is under 0.8.
In the case of `C=Cn1c2ccc([N+](=O)[O-])cc2c(=O)n1Cc1ccccc1`, the CC50 at 48 h in data set [1] is 160 µM. The IC50 was determined as 0.47 µM in data set [2], 2.75 µM in [4] and 258 µM in data set [6]. Besides, the selectivity ratio in data set [3] amounted to 341; in [9] it was 58.4.
With `N#CCn1c2ccc([N+](=O)[O-])cc2c(=O)n1Cc1ccccc1`, in data set [1], the CC50 at 48 h is over 256 µM. Besides, the results for the half-inhibitory concentration (IC50) in [2] and in data set [4] were 3.5 µM and 11.7 µM, respectively. For the same molecule, the selectivity ratio in [3] was over 73.1; in [9], over 21.9.
For the molecule `O=[N+]([O-])c1ccc2nn(Cc3ccccc3)c(OCCCO)c2c1`, the entries for the “Ratio CC50/IC50” value in data set [10] and in data set [5] were over 32.9 and over 41.4, respectively. Also, the IC50 in data set [11] turned out to be 9.11 µM; in data set [4], 64.9 µM; in data set [6], 7.25 µM. Further, in data set [1], the CC50 at 48 h was over 256 µM. The inhibition at 24 h, 300 µM in data set [7] was 14.5%. The CC50 at 24 h in data set [8] was over 300 µM. In addition, the selectivity ratio in [9] is over 3.94.
`C=CCn1c2ccc([N+](=O)[O-])cc2c(=O)n1Cc1ccccc1`: in data set [1], the CC50 at 48 h is 192 µM. Besides, the half-inhibitory concentration (IC50) is 1.58 µM in data set [2], 4.19 µM in [4] and 359 µM in [6]. For the same molecule, the selectivity ratio turned out to be 122 in data set [3] and 45.9 in [9].
On to `COCCn1c2ccc([N+](=O)[O-])cc2c(=O)n1Cc1ccccc1`, for which the CC50 at 48 h in data set [1] was over 256 µM. The IC50 in [2] was 2.29 µM; in [4], 6.56 µM; in data set [6] it was 285 µM. For the same molecule, the selectivity ratio in data set [3] is over 112; in data set [9], over 39.
Consider `CCOC(=O)CCCOc1c2cc([N+](=O)[O-])ccc2nn1Cc1ccccc1`, for which the CC50 at 48 h in [1] was over 256 µM. Further, the concentration for half-maximal inhibition (IC50) in data set [2] amounted to 25.4 µM; in data set [4], 25.1 µM; in data set [6], 20.6 µM. The values for the selectivity ratio in data set [3] and in [9] were over 10.1 and over 10.2, respectively.
In the case of `O=c1c2cc([N+](=O)[O-])ccc2n(CCCO)n1Cc1ccccc1`, the CC50 at 48 h in [1] was over 256 µM. The values for the IC50 in data set [2], in [4] and in data set [6] were 0.25 µM, 1.68 µM and 128 µM, respectively. The selectivity ratio was over 1024 in [3] and over 152 in data set [9].
`O=c1c2cc([N+](=O)[O-])ccc2n(CCBr)n1Cc1ccccc1`: the CC50 at 48 h in data set [1] is over 256 µM. The IC50 is 1.14 µM in data set [2], 2.13 µM in data set [4] and 348 µM in [6]. Further, the selectivity ratio was over 225 in data set [3] and over 120 in [9].
Turning to `O=[N+]([O-])c1ccc2nn(Cc3ccccc3)c(OCCCBr)c2c1`, the “Ratio CC50/IC50” value in data set [10] came out at 13.8; in [5], 29. Also, the figures for the IC50 in data set [11], in [4] and in [6] were 39.1 µM, 39 µM and 18.6 µM, respectively. The CC50 at 48 h in [1] came out at 59 µM. Further, the inhibition at 24 h, 300 µM in data set [7] is under 20%. In addition, the CC50 at 24 h in data set [8] was found to be 539 µM. For the same molecule, the selectivity ratio in data set [9] turned out to be 1.51.
As to `COC(=O)CCOc1c2cc([N+](=O)[O-])ccc2nn1Cc1ccccc1`, the CC50 at 48 h in data set [1] is over 256 µM. For the same molecule, the IC50 was over 256 µM in data set [4] and 43 µM in data set [6]. For the same molecule, the “Ratio CC50/IC50” value in data set [5] was over 7. In addition, in data set [7], the inhibition at 24 h, 300 µM is under 20%. The CC50 at 24 h in [8] is over 300 µM.
Turning to `CC(=O)OCCn1c2ccc([N+](=O)[O-])cc2c(=O)n1Cc1ccccc1`, the CC50 at 48 h in data set [1] is over 256 µM. For the same molecule, the IC50 in data set [2] came to 0.25 µM; in [4] it was 5.43 µM; in data set [6] it was 266 µM. Moreover, the selectivity ratio was over 1024 in data set [3] and over 47.1 in data set [9].
Consider `Cc1ncc([N+](=O)[O-])n1CCO` [METRONIDAZOLE], for which the “Ratio CC50/IC50” value in data set [10] and in [5] was over 100 throughout. The 50% inhibitory concentration (IC50) in [11] was 5.78 µM; in data set [6], 1.43 µM. In [8], the CC50 at 24 h is over 600 µM.
